The nature of series [1]: Half life in iv dosed rat by cassette studies. It is filed as ADME, organism-based. Particulars: in vivo. Summed up:
(§1)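 Rat PK from intravenous cassette dosing, in which several compounds are given together in one IV administration, followed by plasma sampling to derive clearance, Vdss and elimination half-life.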

The nature of series [2]: Half life in iv dosed dog by cassette studies. It is filed as ADME, organism-based, Canis lupus familiaris. The conditions noted are these: in vivo. Summed up: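 Dog half-life from intravenous cassette dosing, with compounds co-administered IV and plasma sampled for elimination t1/2.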
Series [3] can be described thus: Clearance in iv dosed rat by cassette studies. The format is ADME, organism-based. The conditions noted are these: in vivo. The method in brief: as §1
Series [4] in a line: Volume of distribution at steady state in iv dosed rat by cassette studies. The format is ADME, organism-based. Particulars: in vivo, read-out: Vdss. Summed up:
as §1

Series [5] in a line: AUC (infinity) in Sprague-Dawley rat at 0.5 mg/kg, iv. The format is ADME, organism-based. More on the design: time infinity, dose 0.5 mg/kg, route intravenous. The conditions noted are these: plasma. Summed up: (§2)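 Single-dose pharmacokinetics in male animals, with rats being Sprague Dawley. IV dosing was 0.5 mg/kg (rat N = 2, dog N = 3). Oral dosing was 3 mg/kg (rat N = 3, dog N = 2). Plasma was sampled to derive Cmax, Tmax, AUCinf, clearance, Vdss and t1/2, and oral bioavailability (F) was calculated from the PO versus IV exposure.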

The nature of series [6]: Clearance in Sprague-Dawley rat at 0.5 mg/kg, iv. More on the design: dose 0.5 mg/kg, route intravenous. Particulars: in vivo. The format is ADME, organism-based. The method in brief:
as §2

Series [7] is described as follows: Volume of distribution at steady state in Sprague-Dawley rat at 0.5 mg/kg, iv. It is filed as ADME, organism-based. More on the design: dose 0.5 mg/kg, route intravenous. Particulars: in vivo, read-out: Vdss. Summed up:
as §2

Series [8] can be described thus: Half life in Sprague-Dawley rat at 0.5 mg/kg, iv. It is filed as ADME, organism-based. Details: dose 0.5 mg/kg, route intravenous. The conditions noted are these: in vivo. Summed up:
as §2

Series [9] is described as follows: Cmax in Sprague-Dawley rat at 3 mg/kg, po. The format is ADME, organism-based. More on the design: dose 3 mg/kg, route oral. Particulars: in vivo. Summed up: as §2
Series [10] in a line: Tmax in Sprague-Dawley rat at 3 mg/kg, po. The format is ADME, organism-based. More on the design: dose 3 mg/kg, route oral. Particulars: in vivo. Summed up: as §2
Series [11] can be described thus: AUC (infinity) in Sprague-Dawley rat at 3 mg/kg, po. It is filed as ADME, organism-based. Details: dose 3 mg/kg, route oral, time infinity. The conditions noted are these: plasma. The method in brief:
as §2

Series [12] in a line: Absolute oral bioavailability in Sprague-Dawley rat at 3 mg/kg. It is filed as ADME, organism-based. The conditions noted are these: in vivo. Summed up:
as §2

Series [13] is described as follows: AUC (infinity) in Beagle dog at 0.5 mg/kg, iv. The format is ADME, organism-based, Canis lupus familiaris. More on the design: time infinity, dose 0.5 mg/kg, route intravenous. The conditions noted are these: plasma. Summed up: as §2
Series [14] in a line: Clearance in Beagle dog at 0.5 mg/kg, iv. It is filed as ADME, organism-based, Canis lupus familiaris. More on the design: dose 0.5 mg/kg, route intravenous. The conditions noted are these: in vivo. The method in brief:
as §2

Series [15] is described as follows: Volume of distribution at steady state in Beagle dog at 0.5 mg/kg, iv. The format is ADME, organism-based, Canis lupus familiaris. Details: dose 0.5 mg/kg, route intravenous. The conditions noted are these: in vivo, read-out: Vdss. The method in brief:
as §2

Series [16] is described as follows: Half life in Beagle dog at 0.5 mg/kg, iv. It is filed as ADME, organism-based, Canis lupus familiaris. More on the design: dose 0.5 mg/kg, route intravenous. Particulars: in vivo. The method in brief:
as §2

Series [17] is described as follows: Cmax in Beagle dog at 3 mg/kg, po. It is filed as ADME, organism-based, Canis lupus familiaris. Details: dose 3 mg/kg, route oral. Particulars: in vivo. The method in brief:
as §2

Series [18] is described as follows: Tmax in Beagle dog at 3 mg/kg, po. It is filed as ADME, organism-based, Canis lupus familiaris. More on the design: dose 3 mg/kg, route oral. Particulars: in vivo. Summed up: as §2
Series [19] is described as follows: AUC (infinity) in Beagle dog at 3 mg/kg, po. The format is ADME, organism-based, Canis lupus familiaris. Details: time infinity, dose 3 mg/kg, route oral. Particulars: plasma. Summed up:
as §2

Series [20] can be described thus: Absolute oral bioavailability in Beagle dog at 3 mg/kg. It is filed as ADME, organism-based, Canis lupus familiaris. Particulars: in vivo. Summed up: as §2
A short description of series [21]: Half life in iv dosed rat by singleton studies. Particulars: in vivo. It is filed as ADME, organism-based. Summed up: (§3)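 Rat PK from intravenous singleton dosing, in which each compound is given alone IV, followed by plasma sampling to derive clearance, Vdss and elimination half-life.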
Series [22] is described as follows: Clearance in iv dosed rat by singleton studies. The format is ADME, organism-based. The conditions noted are these: in vivo. The method in brief:
as §3

The nature of series [23]: Volume of distribution at steady state in iv dosed rat by singleton studies. It is filed as ADME, organism-based. Particulars: in vivo, read-out: Vdss. The method in brief: as §3
Series [24] in a line: Half life in iv dosed dog by singleton studies. The conditions noted are these: in vivo. The format is ADME, organism-based, Canis lupus familiaris. The method in brief: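 Dog half-life from intravenous singleton dosing, with each compound given alone IV and plasma sampled for elimination t1/2.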

SMILES strings stand for the structures.

Take `O=C(Nc1ccc(-n2ccccc2=O)cn1)[C@H]1C[C@](O)(c2ccccc2C(F)(F)F)CN1C(=O)Nc1ccc(Cl)cc1`: the values for the half-life in series [1] and in [2] were 1.9 h and 1 h, respectively. The clearance in series [3] was 2.89 mL/min/kg. In addition, in series [4], the Vd turned out to be 0.393 L/kg.
Regarding `O=C(Nc1ccc(-n2ccccc2=O)cn1)[C@H]1C[C@](O)(c2ccc(F)cc2)CN1C(=O)Nc1ccc(Cl)cc1`, the half-life in series [1] was 1.8 h. In addition, the clearance in series [3] was 9.44 mL/min/kg. The Vd in series [4] turned out to be 1.97 L/kg.
For the compound `O=C(Nc1ccc(-n2ccccc2=O)cn1)[C@H]1C[C@](O)(c2ccc(F)c(F)c2)CN1C(=O)Nc1ccc(Cl)cc1`, the half-life in series [1] and in series [2] was 2.1 h in each case. For the same compound, the clearance in series [3] came to 13.1 mL/min/kg. The Vd in series [4] stood at 1.6 L/kg.
On to `O=C(Nc1ccc(-n2ccccc2=O)cn1)[C@H]1C[C@](O)(c2ccc(F)cc2F)CN1C(=O)Nc1ccc(Cl)cc1`, for which the half-life in series [1] is 3.3 h; in [2], 7.3 h; in series [8], 3.3 h; in [16] it was 12.6 h. The clearance came out at 7.64 mL/min/kg in series [3], 9.5 mL/min/kg in [6] and 2.1 mL/min/kg in series [14]. In addition, the Vd in series [4] came to 1.81 L/kg; in series [7], 2.4 L/kg; in series [15], 2 L/kg. For the same compound, the AUC(0-inf) in series [5] came to 978 ng·h/mL; in series [11], 1010 ng·h/mL; in [13] it was 4870 ng·h/mL; in series [19], 6450 ng·h/mL. The figures for the Cmax in series [9] and in series [17] were 236 ng/mL and 397 ng/mL, respectively. Besides, the figures for the Tmax in series [10] and in [18] were 1.7 h and 2 h, respectively. Moreover, the bioavailability in [12] worked out at 19%; in series [20] it was 24%.
As to `Cc1ccc([C@@]2(O)C[C@H](C(=O)Nc3ccc(-n4ccccc4=O)cn3)N(C(=O)Nc3ccc(Cl)cc3)C2)cc1`, the half-life in series [1] is 1.8 h. This compound gave a clearance in series [3] of 10.3 mL/min/kg. Moreover, the Vd in [4] worked out at 1.58 L/kg.
For `Cc1cccc([C@@]2(O)C[C@H](C(=O)Nc3ccc(-n4ccccc4=O)cn3)N(C(=O)Nc3ccc(Cl)cc3)C2)c1` the same measures were 1.4 h, 6.78 mL/min/kg and 0.438 L/kg.
On to `O=C(Nc1ccc(-n2ccccc2=O)cn1)[C@H]1C[C@](O)(c2ccccc2Cl)CN1C(=O)Nc1ccc(Cl)cc1`, for which the values for the half-life in series [1] and in [2] were 2.9 h and 0.8 h, respectively. Also, the clearance in series [3] worked out at 4.16 mL/min/kg. Besides, in series [4], the Vd is 0.923 L/kg.
`CO[C@@H]1C[C@H](C(=O)Nc2ccc(-n3ccccc3=O)cn2)N(C(=O)Nc2ccc(Cl)cc2)C1`: in series [1], the half-life is 2 h.
Same read-out and setting: to `CC[C@@]1(O)C[C@H](C(=O)Nc2ccc(-n3ccccc3=O)cc2F)N(C(=O)Nc2ccc(Cl)cc2)C1` belongs 2.4 h.
Same read-out and setting: to `CCO[C@]1(CC)C[C@H](C(=O)Nc2ccc(-n3ccccc3=O)cc2F)N(C(=O)Nc2ccc(Cl)cc2)C1` belongs 1.4 h.
As for `Cc1cccn(-c2ccc(NC(=O)[C@H]3C[C@@](C)(O)CN3C(=O)Nc3ccc(Cl)cc3)c(F)c2)c1=O`, in series [1], the half-life is 1.6 h. The half-life values of the last two compounds are within 1.5-fold of each other.
Same read-out and setting: to `CO[C@]1(C)C[C@H](C(=O)Nc2ccc(-n3ccccc3=O)cc2F)N(C(=O)Nc2ccc(Cl)cc2)C1` belongs 1.7 h.
In series [1], `Cc1ccccc1[C@@]1(O)C[C@H](C(=O)Nc2ccc(-n3ccccc3=O)cn2)N(C(=O)Nc2ccc(Cl)cc2)C1` had a half-life of 1.3 h. In [3], the clearance stood at 5.12 mL/min/kg. Further, in [4], the Vd was 0.468 L/kg.
Take `O=C(Nc1ccc(-n2ccccc2=O)cc1F)[C@H]1C[C@](O)(c2ccccc2)CN1C(=O)Nc1ccc(Cl)cc1`: the half-life in series [21] is 4 h.
Take `O=C(Nc1ccc(-n2ccccc2=O)cn1)[C@H]1C[C@](O)(c2ccccc2)CN1C(=O)Nc1ccc(Cl)cc1`: the half-life in series [1] and in [2] was 2.9 h each time. Moreover, in series [22], the clearance turned out to be 6.73 mL/min/kg. Moreover, in series [23], the Vd stood at 1.49 L/kg.
Turning to `CC[C@@]1(O)C[C@H](C(=O)Nc2ccc(-n3cccc(C)c3=O)cc2F)N(C(=O)Nc2ccc(Cl)cc2)C1`, the half-life in [1] is 5.2 h.
In series [1], `CC[C@@]1(OC)C[C@H](C(=O)Nc2ccc(-n3ccccc3=O)cc2F)N(C(=O)Nc2ccc(Cl)cc2)C1` had a half-life of 1.7 h.
`CO[C@@H]1C[C@H](C(=O)Nc2ccc(-n3ccccc3=O)cc2F)N(C(=O)Nc2ccc(Cl)cc2)C1` [ERIBAXABAN]: the half-life in series [1] was 2.6 h; in series [21], 2 h; in series [24] it was 4.9 h. The same compound had a clearance in series [22] of 12 mL/min/kg. In addition, in series [23], the Vd came to 1.1 L/kg.

A word on the half-life: it is how long it takes for the measured level to halve. A word on the clearance: it is a measure of how efficiently the substance is removed, as volume per time. A high value points to efficient removal. For orientation: AUC(0-inf) means the area under the concentration-time curve extrapolated to infinity. A high value points to more exposure. The Cmax is the highest concentration seen after dosing. The Tmax is the time at which the peak concentration occurs. A word on the bioavailability: it is dose-corrected exposure relative to a reference, in per cent. A high value points to much systemic uptake.
